Here are results for two compounds from ChEMBL document CHEMBL5154683, “A 5-FU Precursor Designed to Evade Anabolic and Catabolic Drug Pathways and Activated by Pd Chemistry In Vitro and In Vivo” (J Med Chem, 2022).

Data set [1] has as its system BXPC-3. Description: Antiproliferative activity against human BxPC-3 cells assessed as reduction in cell viability measured after 5 days by PrestoBlue reagent based assay. The data set is classed as functional. As to conditions: BXPC-3, 120 h. An outline of the steps:
(§1)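 Cells in 10% FBS, 2 mM L-glutamine media at 37 °C, 5% CO₂ (HCT116 in McCoy's 5A, BxPC-3 in RPMI). Seeded at 3000 (HCT116) or 2500 (BxPC-3) cells/well and grown 48 h. Medium then replaced with drug-containing medium, 0.1% DMSO, for 5 d. PrestoBlue 10% v/v added for 1 h, fluorescence read ex 540/em 590 nm. Normalised to DMSO-only wells; sigmoidal variable-slope fit; n = 3.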

Data set [2] concerns HCT-116. Description: Antiproliferative activity against human HCT-116 cells assessed as reduction in cell viability measured after 5 days by PrestoBlue reagent based assay. The data set is classed as functional. The following applies: HCT-116, 120 h. In outline: as §1
Data set [3] in a line: Prodrug conversion in human liver S9 fraction assessed as DH5FU metabolite formation at 1.6 mM incubated for 1 hr in presence of NADPH by 19F-NMR based analysis. The data set is classed as ADME, subcellular. As to conditions: s9, 1 h, 1600 µM. An outline of the steps: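 Compound added as 150 mM stock in DMSO-d₆, preincubated 5 min at 37 °C with enzyme mixture, then NADPH added (1 mM) and incubated 1 h at 37 °C, 600 rpm; controls without NADPH and without enzymes. Stopped with EtOAc, dried under N₂, redissolved in DMSO-d₆, DH5FU detected by ¹⁹F NMR vs authentic sample.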

Data set [4] relates to HCT-116. In words: Antiproliferative activity against human HCT-116 cells assessed as reduction in cell viability at 100 uM incubated for 5 days in presence of Pd-resins at 0.8 mg/ml by PrestoBlue dye based assay relative to control. The data set is classed as functional. As to conditions: time 5 day. An outline of the steps:
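HCT116 seeded at 750 cells/well and grown 48 h. Medium then replaced with fresh medium with or without Pd resins (20–160 μg per well; 0.2–1.4 mg/mL). Compound added as 5 μL of a 2 mM stock in 2% DMSO/medium, incubated 5 d. PrestoBlue fluorescence read; values normalised to untreated cells within each resin dilution.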

Turning to `O=c1[nH]cc(F)c(=O)[nH]1` [FLUOROURACIL], the EC50 – broadly, the concentration giving half of the maximal effect – is 140 nM in data set [1] and 500 nM in data set [2]. Besides, in data set [3], the Drug metabolism entry is reported as “Metabolite_Detected”.

For the compound `C#CCn1cc(F)c(=O)[nH]c1=O`, the Activity in data set [4] turned out to be 14%. In data set [3], the Drug metabolism result is on record as “Metabolite_Detected”.
